{"data": "Measurements gathered from unrelated publications", "target": "Interleukin-1 receptor-associated kinase 1 (IRAK1, Homo sapiens, UniProt P51617)", "note": "Lines come from different studies, so protocols differ."}
{"SMILES": "CCC(=O)N[C@@H]1CC[C@H](C(=O)N(C)c2ccc(-c3nc4ccccc4o3)cc2)C1", "observed": "cell-free assay", "method": "competition with immobilised ligand", "tested at": "1 µM", "remaining binding [%]": 100}
{"SMILES": "C[C@@H]1CCN(c2nccc(-c3cnn4ncccc34)n2)C1", "observed": "binding", "tested at": "1 µM", "remaining binding [%]": 98}
{"SMILES": "C[C@@]1(Cc2ccc(C#N)cc2)C(=O)N(c2cc(Cl)cc(Cl)c2)c2ncc(C(=O)NC3(c4nc(C5CCC5)no4)CC3)n21", "observed": "cell-free assay", "method": "competition with immobilised ligand", "tested at": "1 µM", "remaining binding [%]": 100}
{"SMILES": "O=C(c1ccc(Nc2ncc(Cl)c(-c3ccc(Cl)s3)n2)cc1)N1CCC(N2CCCC2)CC1", "observed": "binding", "method": "competition with immobilised ligand", "tested at": "1 µM", "remaining binding [%]": 0.05}
{"SMILES": "CN(C)c1nccc(-c2cnn3ncccc23)n1", "observed": "binding", "tested at": "1 µM", "remaining binding [%]": 71}
{"SMILES": "O=C(Nc1c[nH]nc1C(=O)NC1CCNCC1)c1cc(F)cc(F)c1", "observed": "binding", "method": "competition with immobilised ligand", "tested at": "1 µM", "remaining binding [%]": 95}
{"SMILES": "CN(C)c1nccc(-c2cnc3ncccn23)n1", "observed": "binding", "tested at": "1 µM", "remaining binding [%]": 65}
{"SMILES": "O=C(NCCCN1CCOCC1)c1ccc(Nc2ncc(Cl)c(-c3ccc(Cl)s3)n2)cc1", "observed": "binding", "method": "competition with immobilised ligand", "tested at": "1 µM", "remaining binding [%]": 0.15}
{"SMILES": "Nc1ncc2c(n1)-c1c([nH]c3ccc(C#CC4CC4)cc13)CCCC2", "observed": "binding", "method": "competition with immobilised ligand", "tested at": "1 µM", "remaining binding [%]": 96}
{"SMILES": "N#CC1(c2ccccn2)CCN(Cc2cc(C(=O)N3CCCC3)c(=O)n3ccccc23)CC1", "observed": "cell-free assay", "method": "competition with immobilised ligand", "tested at": "1 µM", "remaining binding [%]": 100}
{"SMILES": "COc1cnc(Nc2cccc(S(N)(=O)=O)c2)nc1N1CCN(c2ccccc2)CC1", "observed": "binding", "method": "competition with immobilised ligand", "tested at": "1 µM", "remaining binding [%]": 68}
{"SMILES": "O=C(NCCCN1CCOCC1)c1ccc(Nc2nccc(-c3cc4ccccc4s3)n2)cc1", "observed": "binding", "method": "competition with immobilised ligand", "tested at": "1 µM", "remaining binding [%]": 3.3}
{"SMILES": "Cc1c(NC(=O)c2cc(C(N)=O)nc3cc(F)ccc23)c(C(F)(F)F)nn1Cc1ccc(C#N)cc1", "observed": "cell-free assay", "method": "competition with immobilised ligand", "tested at": "1 µM", "remaining binding [%]": 70}
{"SMILES": "CN(C)c1ncc(F)c(-c2cnn3ncccc23)n1", "observed": "binding", "tested at": "1 µM", "remaining binding [%]": 66}
{"SMILES": "c1cncc(-c2cccc(Nc3nccc(NC4CCCCC4)n3)c2)c1", "observed": "binding", "method": "competition with immobilised ligand", "tested at": "10 µM", "remaining binding [%]": 9.9}
{"SMILES": "N[C@@H]1CCN(c2nccc(-c3cnn4ncccc34)n2)C1", "observed": "binding", "tested at": "1 µM", "remaining binding [%]": 100}
{"SMILES": "COc1ncc2cc3ccccc3nc2c1C#N", "observed": "cell-free assay", "method": "competition with immobilised ligand", "tested at": "5 µM", "remaining binding [%]": 92}
{"SMILES": "C[C@H](c1cccc(C#N)c1)n1cc(Cl)cc(C(N)=O)c1=N", "observed": "cell-free assay", "method": "competition with immobilised ligand", "tested at": "1 µM", "remaining binding [%]": 71}
{"SMILES": "C[C@@H](c1ccc(-n2cnc3c(N)ncnc32)cc1)N1CCc2nn(C)c(Cc3ccccc3)c2C1=O", "observed": "binding", "method": "competition with immobilised ligand", "tested at": "0.1 µM", "remaining binding [%]": 69}
{"SMILES": "CCCOc1ccc([C@H]2[C@H](C(=O)O)[C@@H](c3ccc4c(c3)OCO4)CN2CC(=O)Nc2c(CC)cccc2CC)cc1", "observed": "cell-free assay", "method": "competition with immobilised ligand", "tested at": "1 µM", "remaining binding [%]": 67}
{"SMILES": "Cc1cnn2ncc(-c3ccnc(N(C)C)n3)c2c1", "observed": "binding", "tested at": "1 µM", "remaining binding [%]": 100}
